The results in this text go back to ChEMBL document CHEMBL4028851, “Discovery of Potent Small-Molecule Inhibitors of Ubiquitin-Conjugating Enzyme UbcH5c from α-Santonin Derivatives” (J Med Chem, 2017).

Molecules are shown by their SMILES. Active and inactive are the calls of the source.

Data set [1] in a line: Cmax in Sprague-Dawley rat at 5 mg/kg, po via gavage by LC-MS/MS analysis. In kind it is ADME, organism-based. More on the design: dose 5 mg/kg, route oral. To be noted: in vivo. An outline of the steps:
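Male Sprague-Dawley rats (about 200‒220 g; n = 6) were fasted overnight and gavaged with 5 mg/kg as a suspension in 0.5% methylcellulose. Blood was taken from the orbital artery at 0.083–24 h into heparin tubes. Plasma was quantified by LC/MS/MS (ESI, MRM), with noncompartmental analysis. Bioavailability was referenced to a 1 mg/kg iv dose. Values are mean ± SD.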

The target in data set [2] is Ubiquitin-conjugating enzyme E2 D3 (Mus musculus) (UniProt P61079). The experiment in a line: Inhibition of UbcH5c in mouse b.End3 cells assessed as decrease in TNF-alpha-mediated p65 phosphorylation preincubated for 2 hrs followed by TNF-alpha stimulation for 20 mins by Western blot analysis. In kind it is cell-based. An outline of the steps:
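bEnd.3 cells (DMEM, 10% FBS) were pretreated with compound at 2.5, 5 or 10 µM for 2 h, then stimulated with 20 ng/mL TNF-α (15 min in the methods, 20 min in the legend). Lysates were run on 10% SDS-PAGE and immunoblotted for phospho-IκBα, IκBα, phospho-p65 and p65, with GAPDH as loading control.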
On the technique in general: A western blot detects proteins with antibodies after separation by electrophoresis.

The target in data set [3] is T1, Ubiquitin-conjugating enzyme E2 H (Homo sapiens) (UniProt P62256).
T1 sequence (whole entry): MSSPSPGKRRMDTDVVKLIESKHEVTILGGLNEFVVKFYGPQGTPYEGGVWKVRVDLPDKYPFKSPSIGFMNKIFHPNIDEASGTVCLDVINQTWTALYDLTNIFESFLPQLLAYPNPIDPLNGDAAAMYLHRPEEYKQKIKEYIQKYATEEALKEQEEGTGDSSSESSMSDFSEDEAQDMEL
The experiment in a line: Inhibition of UbcH2 (unknown origin) at 2.5 to 10 uM preincubated for 15 mins followed by E1, Ub and ATP addition measured after 40 mins by Western blot analysis.

Data set [4] has as its target Ubiquitin-conjugating enzyme E2 D3 (Mus musculus) (UniProt P61079). The experiment in a line: Inhibition of UbcH5c in mouse b.End3 cells assessed as decrease in TNF-alpha-mediated IkB-alpha degradation at 10 uM preincubated for 2 hrs followed by TNF-alpha stimulation for 15 mins by Western blot analysis.
Data set [5] can be described thus: Half life in rat liver microsomes at 5 uM in preincubated for 3 mins followed by NADPH addition measured up to 90 mins. The format is ADME, microsome. The method, boiled down:
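Rat liver microsomes (0.5 mg/mL) were used in 100 mM potassium phosphate, pH 7.4, with compound at 5 µM final. After 3 min preincubation at 37 °C, an NADPH-generating system was added (4 mM MgCl2, 1 mM NADP+, 10 mM glucose 6-phosphate, 1 unit/mL G6PDH). Incubation continued for 0–90 min and was stopped with ice-cold acetonitrile.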
(In general: Liver microsomes are vesicles of endoplasmic reticulum, rich in cytochrome P450 enzymes.)

Data set [6] has as its system Rattus norvegicus. The experiment in a line: Antiarthritic activity in Wistar rat Freund's adjuvant-induced arthritis model assessed as protection against body weight loss at 5 to 20 mg/kg, po qd administered on day 10 to 20 postimmunization measured every 2 to 3 days during compound dosing. The format is functional, organism-based. The method, boiled down: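 Adjuvant arthritis was induced by intradermal CFA (0.1 mL) into the base of the left hind paw (day 0), with a boost 10 days later. Rats were dosed orally once daily at 5 or 20 mg/kg from day 10 to day 20, with 10 rats per group. Vehicle controls received 0.3% sodium carboxymethylcellulose. Two blinded observers scored the animals every 2 or 3 days. Data are mean ± S.E.M.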

Data set [7] in a line: Clearance in Sprague-Dawley rat at 1 mg/kg, iv by LC-MS/MS analysis. In kind it is ADME, organism-based. The note with it: in vivo. An outline of the steps: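 Male Sprague-Dawley rats (about 200‒220 g; n = 6) were fasted overnight and given a single 1 mg/kg iv dose in DMSO:castor oil:saline (3:3:94). Blood was sampled from the orbital artery into heparin tubes. Plasma was analysed by LC/MS/MS (ESI, MRM), and parameters came from noncompartmental analysis. Values are mean ± SD.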

Data set [8] is described as follows: Half life in rat whole blood at 5 uM. The format is ADME. An outline of the steps:
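Compound (5 µM final, from a 25 mM DMSO stock) was incubated at 37 °C in rat plasma (0–90 min) or rat whole blood (0, 5, 10, 30, 60, 90 min). Reactions were quenched with ice-cold acetonitrile, centrifuged, and the supernatants analysed.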

Data set [9] has as its target Ubiquitin-conjugating enzyme E2 D2 (Homo sapiens) (UniProt P62837). The experiment in a line: Inhibition of UbcH5b (unknown origin) at 2.5 to 10 uM preincubated for 15 mins followed by E1, Ub and ATP addition measured after 40 mins by Western blot analysis.

Ubiquitin-conjugating enzyme E2 D3 (Mus musculus), sequence (P61079 whole entry, looked up): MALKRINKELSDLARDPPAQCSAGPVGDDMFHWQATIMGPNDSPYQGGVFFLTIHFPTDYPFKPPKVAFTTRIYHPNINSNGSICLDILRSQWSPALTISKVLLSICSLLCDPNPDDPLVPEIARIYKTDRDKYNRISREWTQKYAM
Ubiquitin-conjugating enzyme E2 D2 (Homo sapiens), sequence (P62837 whole entry, looked up): as the sequence (P61079 whole entry, looked up) above, with N7H, S11N, D132E, S138A counted along it

The term Cmax denotes the highest concentration seen after dosing. A word on the half-life: it is the time needed for the level to fall by half in the phase considered. High values mean slow loss, low ones fast loss. As a reminder, the clearance is a measure of how efficiently the substance is removed, as volume per time. A higher clearance goes with a high capacity for elimination. `C=C1C(=O)O[C@H]2c3c(C)c(OCc4ccccc4Br)cc(C)c3CC[C@@H]12` displayed a Cmax in [1] of 42.2 ng/mL. Besides, the inhibition entry in data set [2] is “Dose-dependent effect”. For the same molecule, the inhibition entry in data set [3] was “inactive”. Further, the inhibition result in data set [4] and in data set [9] was “Active” in each case. For the same molecule, the half-life at 5 µM in data set [5] worked out at 2.11 h; in data set [8] it was 0.663 h. The outcome in [6] was inactive. In [7], this molecule showed a clearance of 41.3 mL/min/kg.
